# ChEMBL document CHEMBL2176936, “Identification of a 4-(hydroxymethyl)diarylhydantoin as a selective androgen receptor modulator” (J Med Chem, 2012)
# Assays:
# Rattus norvegicus [1] = assay: Androgenic activity in ORX rat model assessed as weight of ventral prostate at 10 mg/kg/day, po administered for 4 days; format: functional, Prostate gland
# Outline: (§1)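 Hershberger-type model in castrated immature male rats: left untreated one week after castration, then dosed four days (test compounds oral; testosterone propionate sc). Levator ani and ventral prostate weights normalised to body weight; activity % = (W/BW treated − W/BW ORX)/(W/BW sham − W/BW ORX) × 100. A50 = dose giving 50% activity on the tissue.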
# [2] = Oral bioavailability in rat at 10 mg/kg and 3 mg/kg, iv; format: ADME, organism-based; conditions: in vivo
# Outline: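 Absolute oral bioavailability in rats: single oral dose 10 mg/kg in EtOH/PEG400/H₂O (1/79/20, v/v/v) compared with single iv dose 3 mg/kg in DMSO/PEG400/H₂O (1/65/34, v/v/v).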
# [3] = Oral bioavailability in monkey; format: ADME, organism-based, Macaca mulatta; conditions: rhesus monkey, in vivo
# Rattus norvegicus [4] = assay: Androgenic activity in ORX rat model assessed as weight of ventral prostate at 30 mg/kg/day, po administered for 4 days; format: functional, Prostate gland; outline: as §1
# Rattus norvegicus [5] = assay: Anabolic activity in ORX rat model assessed as weight of levator ani muscle at 30 mg/kg/day, po administered for 4 days; format: functional; outline: as §1
# Rattus norvegicus [6] = assay: Anabolic activity in ORX rat model assessed as weight of levator ani muscle at 10 mg/kg/day, po administered for 4 days; format: functional; outline: as §1
# Rattus norvegicus [7] = assay: […] activity in ORX rat model assessed as activity on ventral prostate at 30 mg/kg/day, po administered for 4 days; format: functional, Prostate gland; outline: as §1
# [8] = Volume of distribution at steady state in Sprague-Dawley rat at 3 mg/kg, iv; format: ADME, organism-based; parameters: dose 3 mg/kg, route intravenous; conditions: in vivo, read-out: Vdss
# Outline: (§2)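 Male Sprague-Dawley rats, single dose: iv 3 mg/kg in DMSO/PEG200/H₂O (1/79/20, v/v/v), or oral 10 mg/kg in EtOH/PEG200/H₂O (1/79/20, v/v/v). Two groups of three rats; N = 2 rats for one arm. CL, T1/2, Vdss, AUC(0−∞) and F derived.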
# [9] = Clearance in Sprague-Dawley rat at 3 mg/kg, iv; format: ADME, organism-based; parameters: dose 3 mg/kg, route intravenous; conditions: in vivo; outline: as §2
# Rattus norvegicus [10] = assay: Anabolic activity in ORX rat model assessed as increase in levator ani muscle weight at 10 mg/kg/day, po administered for 3 months relative to sham-treated control; format: functional
# Outline: (§3)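 Rats castrated at seven weeks of age, then given compound orally for three months in a prophylactic setting at 10 mg/kg/day. Levator ani and prostate weights normalised with sham-operated rats set to 100% and ORX rats set to 0%.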
# Rattus norvegicus [11] = assay: Anabolic activity in ORX rat model assessed as dose required for 50% activity on levator ani muscle po administered for 4 days; format: functional; outline: as §1
# [12] = AUC (0 to infinity) in Sprague-Dawley rat at 3 mg/kg, iv; format: ADME, organism-based; parameters: dose 3 mg/kg, route intravenous, time infinity; conditions: plasma
# [13] = Half life in Sprague-Dawley rat at 3 mg/kg, iv; format: ADME, organism-based; parameters: dose 3 mg/kg, route intravenous; conditions: in vivo; outline: as §2
# [14] = Oral bioavailability in Sprague-Dawley rat at 10 mg/kg; format: ADME, organism-based; conditions: in vivo; outline: as §2
# Rattus norvegicus [15] = assay: […] activity in ORX rat model assessed as increase in prostate weight at 10 mg/kg/day, po administered for 3 months relative to sham-treated control; format: functional, Prostate gland; outline: as §3
# [16] = AUC (0 to infinity) in Sprague-Dawley rat at 10 mg/kg, po; format: ADME, organism-based; parameters: time infinity, dose 10 mg/kg, route oral; conditions: plasma
# [17] = Half life in Sprague-Dawley rat at 10 mg/kg, po; format: ADME, organism-based; parameters: dose 10 mg/kg, route oral; conditions: in vivo; outline: as §2
# Rattus norvegicus [18] = assay: Anabolic activity in ORX rat model assessed as weight of levator ani muscle at 1 mg/kg/day, sc administered for 4 days; format: functional; conditions: route subcutaneous; outline: as §1
# Rattus norvegicus [19] = assay: Androgenic activity in ORX rat model assessed as dose required for 50% activity on ventral prostate po administered for 4 days; format: functional, Prostate gland; outline: as §1
# Rattus norvegicus [20] = assay: Androgenic activity in ORX rat model assessed as weight of ventral prostate at 1 mg/kg/day, sc administered for 4 days; format: functional, Prostate gland; conditions: route subcutaneous; outline: as §1
SMILES,Activity (Rattus norvegicus [1]),bioavailability [2],Activity (Rattus norvegicus [6]),further results
CN1C(=O)N(c2ccc(C#N)c(C(F)(F)F)c2)C(=O)[C@@]1(C)c1ccc(O)cc1,12%,< 9%,,bioavailability [3]: < 9%; Activity (Rattus norvegicus [4]): 26%; Activity (Rattus norvegicus [5]): 77%
CN1C(=O)N(c2ccc(C#N)c(C(F)(F)F)c2)C(=O)[C@]1(CO)c1ccccc1,,,101%,
CN1C(=O)N(c2ccc(C#N)c(C(F)(F)F)c2)C(=O)C1(C)c1ccc(O)cc1 (racemic),8%,1.5%,68%,Activity (Rattus norvegicus [4]): 16%; Activity (Rattus norvegicus [5]): 89%
CN1C(=O)N(c2ccc(Cl)c(Cl)c2)C(=O)C1(CO)c1ccccc1 (racemic),23%,,96%,
CCN1C(=O)N(c2ccc(C#N)c(C(F)(F)F)c2)C(=O)C1(CO)c1ccccc1 (racemic),59%,76%,112%,
CC(C)N1C(=O)N(c2ccc(C#N)c(C(F)(F)F)c2)C(=O)C1(CO)c1ccccc1 (racemic),60%,,109%,
C#CCN1C(=O)N(c2ccc(C#N)c(C(F)(F)F)c2)C(=O)C1(CO)c1ccccc1 (racemic),43%,,96%,
CN1C(=O)N(c2ccc(C#N)c(C(F)(F)F)c2)C(=O)C1(C)c1ccc2[nH]ccc2c1 (racemic),,19%,,
CN1C(=O)N(c2ccc(C#N)c(C(F)(F)F)c2)C(=O)C1(C)c1ccc2[nH]cnc2c1 (racemic),,100%,,
CN1C(=O)N(c2ccc(C#N)c(C(F)(F)F)c2)C(=O)C1(CO)c1ccccc1 (racemic),13%,63%,,Activity (Rattus norvegicus [4]): 14%; Activity (Rattus norvegicus [5]): 96%
COc1ccc(C2(CO)C(=O)N(c3ccc(C#N)c(C(F)(F)F)c3)C(=O)N2C)cc1 (racemic),,25%,,Activity (Rattus norvegicus [4]): 95%; Activity (Rattus norvegicus [5]): 130%
CN1C(=O)N(c2ccc(C#N)c(C(F)(F)F)c2)C(=O)C1(CO)c1ccc(O)cc1 (racemic),,15%,,Activity (Rattus norvegicus [4]): 55%; Activity (Rattus norvegicus [5]): 82%
CN1C(=O)N(c2ccc(C#N)c(C(F)(F)F)c2)C(=O)C1(CO)c1ccccc1Cl (racemic),7%,,26%,
CN1C(=O)N(c2ccc(C#N)c(C(F)(F)F)c2)C(=O)C1(CO)c1cccc(Cl)c1 (racemic),16%,,66%,
CN1C(=O)N(c2ccc(C#N)c(C(F)(F)F)c2)C(=O)C1(CO)c1ccc(Cl)cc1 (racemic),0%,99%,35%,
CN1C(=O)N(c2ccc(C#N)c(C(F)(F)F)c2)C(=O)C1(CO)c1ccc(F)cc1 (racemic),,87%,,
CN1C(=O)N(c2ccc(C#N)c(C(F)(F)F)c2)C(=O)C1(CO)c1cccc(C#N)c1 (racemic),26%,,84%,
CN1C(=O)N(c2ccc(C#N)c(C(F)(F)F)c2)C(=O)C1(CO)c1ccc(C#N)cc1 (racemic),11%,,12%,
Cc1cccc(C2(CO)C(=O)N(c3ccc(C#N)c(C(F)(F)F)c3)C(=O)N2C)c1 (racemic),0%,,24%,
CN1C(=O)N(c2ccc(C#N)c(C(F)(F)F)c2)C(=O)[C@@]1(CO)c1ccccc1 [GLPG0492],24%,56%,101%,%max (Rattus norvegicus [7]): 30%; Vd [8]: 2.5 L/kg; clearance [9]: 21.7 mL/min/kg; Activity (Rattus norvegicus [10]): 117%; Activity (Rattus norvegicus [11]): 0.75 mg/kg/day; AUC(0-inf) [12]: 2360 ng·h/mL; half-life [13]: 1.5 h; bioavailability [14]: 56%; Activity (Rattus norvegicus [15]): 25%; Activity (Rattus norvegicus [4]): 26%; AUC(0-inf) [16]: 4680 ng·h/mL; Activity (Rattus norvegicus [5]): 106%; half-life [17]: 2.2 h
CCC(=O)O[C@H]1CC[C@H]2[C@@H]3CCC4=CC(=O)CC[C@]4(C)[C@H]3CC[C@]12C [TESTOSTERONE PROPIONATE],,,,Activity (Rattus norvegicus [18]): 99%; Activity (Rattus norvegicus [11]): 0.3 mg/kg/day; Activity (Rattus norvegicus [19]): 0.2 mg/kg/day; Activity (Rattus norvegicus [20]): 73%
